Compound activity: PubChem, several laboratories
Sampled rows, rich in hits. Any-hit rate of the full collection: about 4.7%.
MrgX1 agonist = agonists of human MrgX1 receptor; Q96LB2; MrgX1-HEK293 cells, Fluo-4 calcium fluorescence, agonist mode; hits give high values; B-score at 10 µM; 0.44% of 310,000 active; AID 588627;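 active = calcium response B-score plate-corrected fluorescence ratio at least 3 library SD, with starting fluorescence B-score inside 5 SD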
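Material – MrgX1-expressing HEK293 cells · Input – 15,000 cells seeded per well · Dosing – compound as first of three additions · Times – overnight seeding, then 1 h dark dye loading · Measured by – kinetic Fluo-4 NW fluorescence of intracellular calcium · Read-out – B-scored fluorescence response ratio · Benchmarks – positive and negative control wells on each plate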
MrgX1 PAM = human MrgX1 positive allosteric modulation, primary screen. Q96LB2. MrgX1-HEK293, Fluo-4 calcium flux, FDSS; hits give high values. B-score at 10 µM. 0.63% of 310,000 active;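 active = plate-corrected calcium response at least 3 library SD above typical, normal starting fluorescence, not activating the receptor alone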;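 also: compound read alongside a low EC10 to EC30 dose of BAM8-22 agonist; peak minus trough fluorescence over baseline measured at the second addition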
KCC2 mod = modulators of human KCC2 chloride dependent transport; KCC2 cells, thallium flux FluoZin-2 fluorescence; B-score of Tl+ flux slope (higher = more flux/activation; lower = inhibition) at 10 µM; 2.2% of 190,000 active;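 active = thallium flux slope and its plate-corrected score both differing from the plate sample mean at a set confidence after two filtering rounds, in either direction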;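 also: slope of fluorescence scaled to starting intensity during 10 to 20 s after thallium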
MrgX1 antagonist = antagonists of human MrgX1 receptor. Q96LB2. MRGX1-HEK293 calcium flux, Fluo-4, BAM8-22 antagonism; hits give low values. B-score at 10 µM. 1.3% of 310,000 active;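 active = calcium-response B-score plate-corrected more than 3 library SD below zero, starting fluorescence within 5 deviations, no agonist response on first addition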;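 also: peak minus trough fluorescence over baseline after final BAM8-22 challenge near maximal dose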
RGS4 act = potentiators or activators of RGS4; HEK293 M3R/inducible RGS4, carbachol calcium flux Fluo4; hits give low values; B-score at 10 µM; 0.92% of 310,000 active;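 active = B-score of the integrated calcium signal more than 4 SD below the library mean, with starting fluorescence not abnormally high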;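 also: negative B-score means reduced calcium response which marks RGS4 activation or potentiation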
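test system = HEK293 cells with stable M3R and inducible RGS4 | schedule = recording 10 s baseline at 1 Hz, 100 s post-agonist | technique = Fluo4-AM (2 µM) calcium-flux fluorescence, kinetic read | measure = Agonist-evoked peak-minus-minimum fluorescence over baseline, integrated ratio, B score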
RGS4 inh = inhibitors of human RGS4; P49798; HEK293 M3R/RGS4 inducible, Fluo-4 calcium flux; hits give high values; triggered by carbachol at its EC20; B-score at 10 µM; 0.45% of 310,000 active;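 active = B-score, a plate-corrected calcium signal, over three deviations above library mean, with baseline fluorescence within five deviations of library mean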;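 also: RGS4 expression induced by doxycycline in cells with stable M3 receptor; B-score is computed from the integrated fluorescence ratio over baseline after carbachol; higher B-score means a larger calcium signal and so more RGS4 inhibition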
KCC2 secondary = confirmation of human KCC2 transport modulators | shares compounds with KCC2 mod | HEK293-KCC2, thallium flux, FluoZin2 fluorescence; hits give high values | normalised thallium flux (F/F0 slope) at 10 µM | 15% of 3,700 active | AID 1713;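 active = thallium flux slope above the same plate's solvent-only control mean plus 3 SD; inconclusive = the two replicate wells disagree; inactive = no significant difference from solvent-only control wells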
KCC2 bumet counter = thallium flux persisting under bumetanide in KCC2 cells, counter-screen secondary assay. shares compounds with KCC2 mod. HEK293-KCC2 + bumetanide/ouabain, thallium flux FluoZin2; hits give high values. normalized thallium flux at 10 µM. 49% of 3,700 active. AID 1714;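 active = thallium entry rate above the same plate's blocked-transporter control wells by more than 3 SD; inconclusive = the two repeat wells disagree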;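 also: raw slope of fluorescence over initial fluorescence between 10 and 20 s after thallium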
KCC2 sec2 = confirmation of human KCC2 transport modulators | normalized thallium flux at 10 µM | shares compounds with KCC2 mod | 23% of 3,700 active | HEK293-KCC2, thallium flux FluoZin2 fluorescence; actives lie on both sides; F/F0 rise rate, 10–20 s post-thallium;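 active = thallium flux slope more than 3 SD above or below the plate's solvent-only control mean, mostly below; inconclusive = the two repeat wells disagreed; inactive = no significant shift from solvent-only controls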;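 also: raw slope with 0.1% DMSO as baseline and bumetanide as block control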
HEK293 Tl flux = acts in parental HEK cells, KCC2 counter-screen | AID 1716 | thallium flux rate (normalised fluorescence) at 10 µM | 46% of 3,700 active | shares compounds with KCC2 mod | HEK293 parental cells, thallium flux FluoZin2, ouabain; baseline-ratio fluorescence slope, 10–20 s after thallium;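 active = thallium flux rate significantly above the same plate's solvent-only control wells, beyond their mean plus 3 SD; inconclusive = the two replicate wells gave conflicting results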
KCC2 retest ouab = modulates human KCC2 on retest with ouabain. HEK293-KCC2, thallium flux FluoZin2 fluorescence; bidirectional: low = inhibitor, high = activator. 48% of 3,700 active. shares compounds with KCC2 mod. raw Tl+ flux slope (below DMSO = inhibition, above = activation) at 10 µM;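 active = thallium flux slope beyond 3 SD from same-plate DMSO control mean in most replicates, usually higher, sometimes lower; inconclusive = repeat tests gave conflicting results; inactive = no significant difference from controls in most replicates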;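 also: slope of initial-normalized fluorescence between seconds 10 and 20 after thallium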
HEK293 Tl flux2 = acts in parental HEK cells, second KCC2 counter-screen | shares compounds with KCC2 mod | HEK293 parental, thallium flux FluoZin-2 fluorescence slope | thallium flux slope at 10 µM | 33% of 3,700 active | AID 1718;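 active = thallium flux slope above the same plate's solvent-control mean plus 3 SD in both duplicate wells; inconclusive = duplicate wells that disagreed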;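 also: run without ouabain in cells lacking the KCC2 cotransporter; slope of fluorescence scaled to its starting value between 10 and 20 s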
* hit, by the source's call; i = inactive; ? = inconclusive; . = not tested or not shown.

SMILES | MrgX1 agonist | MrgX1 PAM | KCC2 mod | MrgX1 antagonist | RGS4 act | RGS4 inh | KCC2 secondary | KCC2 bumet counter | KCC2 sec2 | HEK293 Tl flux | KCC2 retest ouab | HEK293 Tl flux2
COc1ccc(CCNC(=S)NNC(=O)c2c(Br)c(C)nn2C)cc1OC | i | i | . | i | i | i | . | . | . | . | . | .
O=C(NC(=S)NC1CCCc2ccccc21)c1ccc(F)cc1 (configuration not stated) | i | i | . | i | i | i | . | . | . | . | . | .
CC(C)(C)C1CCC(=NNC(=S)Nc2cccnc2)CC1 (configuration not stated) | i | i | 6.8* | i | i | i | 0.0069 | 0.013* | 0.032 | 0.014* | ? | 0.013*
O=C(NNC(=S)Nc1ccc(Br)cc1)c1ccc(N2CCOCC2)c([N+](=O)[O-])c1 | i | i | -3.8* | i | i | i | 0.0093 | 0.0062 | 0.031 | ? | 0.016* | 0.011
O=C(Nc1ccc(Cl)cc1)Nc1ccccc1C(=O)O | i | i | -0.88 | i | i | i | . | . | . | . | . | .
Cc1cc(C(=O)NC(C)C2CC2)c(Cl)cc1Cl (configuration not stated) | i | i | . | i | i | i | . | . | . | . | . | .
O=[N+]([O-])c1ccc(O)c(C2=NNC(c3ccccc3F)C2)c1 (configuration not stated) | i | i | 28* | i | i | i | 0.0094 | 0.034* | 0.031 | 0.025* | 0.032* | ?
Cc1ccc(-c2c[nH]c(=S)n2-c2ccccc2)cc1 | i | i | 7.3* | i | i | i | 0.012 | 0.023* | 0.037 | ? | ? | ?
c1ccc(-c2ccc(-n3ccnc3)cc2)cc1 | i | i | . | i | i | i | 0.009 | 0.0055 | ? | 0.0035 | 0.017* | 0.01
C/C(=C\C(=O)c1ccc(Cl)s1)N(C)C | i | 9.2* | 3.8* | i | i | i | 0.011 | 0.014* | 0.036 | ? | ? | 0.011
COc1cc(C=C(c2nc3ccccc3s2)c2nc3ccccc3s2)ccc1O | i | i | -1.7 | i | i | i | . | . | . | . | . | .
Cc1noc(C)c1S(=O)(=O)Nc1ccc(C(=O)NC2CCCCCC2)cc1 | i | i | -4.2* | i | i | i | ? | 0.0065 | 0.032 | 0.0079 | 0.022 | 0.011
Cc1ccc(Nc2nc(=O)c3cccnc3s2)c(Br)c1 | i | i | 29* | i | i | i | 0.0075 | 0.038* | ? | 0.02* | 0.038* | 0.021*
CC1CCCCN1C(=O)CSc1nnc(Cc2ccccc2)n1C (configuration not stated) | i | i | 3.2* | i | i | i | 0.0055 | 0.0049 | 0.029 | 0.0076 | 0.018 | 0.011
CCN(CC)C(=O)C1CC(=O)N(c2ccc(OC)cc2)C1c1ccc(OC)cc1 (configuration not stated) | i | i | -4.1* | i | i | i | 0.0062 | 0.0057* | 0.028 | 0.0082 | 0.019 | 0.011
O=C(NCC1CCCN(C(=O)c2cccnc2)C1)c1ccc(-c2ccccc2)cc1 (configuration not stated) | i | i | -7.6* | i | i | i | 0.009 | 0.007 | 0.027* | 0.0045 | 0.016* | 0.011
O=C(Cn1cnc2c(nnn2Cc2ccccc2)c1=O)N1CCN(c2ccccc2)CC1 | i | i | -4.5* | i | i | i | 0.0065 | 0.0065 | 0.032 | 0.0086 | 0.014* | 0.011
S=c1nc(-c2sccc2OCc2ccc(Cl)cc2Cl)[nH][nH]1 | i | i | 24* | i | i | i | 0.0071 | 0.087* | 0.029 | 0.023* | ? | 0.013*
Cc1cc(=O)[nH]c(SCC(=O)Nc2nnc(SCc3ccccc3)s2)n1 | i | i | -4.8* | i | i | i | 0.0051 | 0.0046 | 0.025* | 0.0048* | 0.015* | 0.0083*
O=C(NC(=S)Nc1ccccn1)c1ccccc1 | i | i | 9.1* | i | i | i | 0.0097 | 0.017* | 0.04 | ? | 0.027* | 0.012
CC(=O)c1nc2ccccc2n1S(=O)(=O)c1ccc(Cl)cc1 | i | i | -0.29 | i | i | i | . | . | . | . | . | .
COc1ccc(NC(=O)C2CCN(S(=O)(=O)c3cccc4nonc34)CC2)cc1OC | i | i | . | i | i | i | . | . | . | . | . | .
CC1=C(C(=O)Nc2cccc(C(=O)NC(C)c3ccccc3)c2)SCCO1 (configuration not stated) | i | i | . | i | i | i | . | . | . | . | . | .
CCOC(=O)c1ccc(C(=O)OCC)c(NC(=S)Nc2ccc([N+](=O)[O-])cc2OC)c1 | i | i | 10* | i | i | i | 0.013* | 0.031* | 0.036 | 0.024* | 0.033* | 0.014*
CCCN(C(=O)COC(=O)C12CCC(=O)N1c1ccccc1S2)c1c(N)n(Cc2ccccc2)c(=O)[nH]c1=O (configuration not stated) | i | i | . | i | i | i | . | . | . | . | . | .
SMILES | MrgX1 agonist | MrgX1 PAM | KCC2 mod | MrgX1 antagonist | RGS4 act | RGS4 inh | KCC2 secondary | KCC2 bumet counter | KCC2 sec2 | HEK293 Tl flux | KCC2 retest ouab | HEK293 Tl flux2
Cc1ccc(S(=O)(=O)NC2CC(C)(C)NC(C)(C)C2)cc1C | i | i | . | i | i | i | . | . | . | . | . | .
CCN(CC(=O)Nc1ccccc1C(F)(F)F)C(=O)C1=COCCO1 | i | i | . | i | i | i | . | . | . | . | . | .
Cc1[nH]n(-c2ccc([N+](=O)[O-])cc2)c(=O)c1C=NCC1CCCO1 (configuration not stated) | i | i | -1.4 | i | i | i | . | . | . | . | . | .
O=C(CNC(=O)/C(=C/c1ccccc1)NC(=O)c1ccc(Br)cc1)OCc1ccccc1 | i | i | -6.9* | i | i | i | 0.0078 | 0.0057 | 0.022* | 0.0064 | 0.011* | 0.009
Cc1cc(Cl)ccc1NC(=O)CN1C(=O)NC2(CCCC2)C1=O | i | i | . | i | i | i | . | . | . | . | . | .
COc1cccc(NC(=O)NNC(=O)c2ccc3c(c2)NC(=O)C(C)(C)O3)c1 | i | i | . | i | i | i | . | . | . | . | . | .
Cc1ccc(-n2nc3c(c2NC(=O)CC(C)C)CS(=O)C3)cc1 (configuration not stated) | i | i | . | i | i | i | . | . | . | . | . | .
